Experimental data published in paper PMC6682096 (ACS Omega, 2019).
“Also recorded” adds a separate entry of the source.

Assays:
[1] = tested on: insulin-resistant HepG2 cells; test: 2-NBDG glucose uptake assay; format: cell-based, human; details: for relative glucose uptake percentage: insulin-stimulated 2-NBDG uptake
In short: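 Insulin-resistant HepG2 cells (grown in 10% FBS MEM; resistance induced by a previously reported method) treated with test compound at 12.5, 25 and 50 μM and stimulated with 10–6 M insulin. Uptake of the fluorescent glucose analogue 2-NBDG read fluorimetrically on a plate reader. Rosiglitazone (10 μM) served as reference. Triplicate experiments, mean ± standard deviation.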

[2] = tested on: IRS-1/PI3K/Akt signaling pathway in insulin-resistant HepG2 cells; test: Western blot of IRS-1/PI3K/Akt signaling pathway; format: cell-based, human
[3] = tested on: PEPCK and G6Pase expression in insulin-resistant HepG2 cells; test: Western blot of PEPCK and G6Pase expression levels; format: cell-based, human
HepG2 cells = test: Cytotoxicity, cell viability by MTT assay; format: cell-based, human; details: up to 100 μM
In short: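 HepG2 cells were subcultured in MEM with 10% FBS, refreshing the medium every 48 h until confluent. They were then seeded in 96-well plates, and viability after test-compound exposure was assessed by MTT assay.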

PTP1B [4] = target: T1, PTP1B (Homo sapiens, UniProt P18031); test: Enzyme kinetics of PTP1B inhibition; format: biochemical; details: for Ki: secondary plots
T1 sequence (P18031 1-435): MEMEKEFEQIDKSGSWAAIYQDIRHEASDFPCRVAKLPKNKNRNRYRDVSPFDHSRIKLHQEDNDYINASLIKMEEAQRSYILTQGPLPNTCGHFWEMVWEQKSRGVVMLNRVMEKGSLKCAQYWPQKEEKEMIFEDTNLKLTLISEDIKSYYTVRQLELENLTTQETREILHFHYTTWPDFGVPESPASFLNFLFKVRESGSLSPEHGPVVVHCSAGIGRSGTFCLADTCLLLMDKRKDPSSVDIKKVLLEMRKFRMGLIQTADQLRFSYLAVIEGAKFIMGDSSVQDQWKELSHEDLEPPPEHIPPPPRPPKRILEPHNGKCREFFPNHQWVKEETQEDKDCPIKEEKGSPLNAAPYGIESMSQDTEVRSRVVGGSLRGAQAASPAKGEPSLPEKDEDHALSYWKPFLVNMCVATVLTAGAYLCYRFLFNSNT
In short: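 Human recombinant PTP1B (0.5 unit) in pH 6.0 buffer (50 mM citrate, 0.1 M NaCl, 1 mM EDTA, 1 mM DTT) was preincubated with or without test compound for 10 min at 37 °C. pNPP substrate was then added at three concentrations and incubated for 20 min at 37 °C. NaOH stopped the reaction, and p-nitrophenol was read at 405 nm. Km and Vmax came from Lineweaver–Burk plots, with Dixon plots also used. Ki, Kic and Kiu came from secondary plots.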

[5] = target: T2, human monoamine oxidase A (hMAO-A) (Homo sapiens, UniProt P21397); test: hMAO-A inhibition chemiluminescent assay; format: biochemical
T2 sequence (P21397 1-527): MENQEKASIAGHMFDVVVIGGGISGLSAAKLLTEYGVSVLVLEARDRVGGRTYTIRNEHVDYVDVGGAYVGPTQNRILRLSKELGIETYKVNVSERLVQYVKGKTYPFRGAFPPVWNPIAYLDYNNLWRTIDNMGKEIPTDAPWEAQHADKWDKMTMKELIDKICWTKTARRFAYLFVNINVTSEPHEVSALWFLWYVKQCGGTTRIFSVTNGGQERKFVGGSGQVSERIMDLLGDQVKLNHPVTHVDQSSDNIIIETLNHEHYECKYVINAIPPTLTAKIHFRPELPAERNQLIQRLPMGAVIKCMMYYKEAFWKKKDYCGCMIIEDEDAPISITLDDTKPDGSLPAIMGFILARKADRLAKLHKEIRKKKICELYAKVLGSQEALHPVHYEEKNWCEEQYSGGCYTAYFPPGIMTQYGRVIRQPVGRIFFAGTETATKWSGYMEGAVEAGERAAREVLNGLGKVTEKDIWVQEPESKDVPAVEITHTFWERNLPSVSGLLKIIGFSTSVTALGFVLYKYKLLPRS

PTP1B [6] = target: T1, PTP1B; test: PTP1B inhibition assay using pNPP; format: biochemical
[7] = tested on: PTP1B expression in insulin-resistant HepG2 cells; test: Western blot of PTP1B expression level; format: cell-based, human; details: 24 h treatment
hMAO-A = target: T3, hMAO-A (Homo sapiens, UniProt P21397); test: Enzyme kinetics of hMAO-A inhibition; format: biochemical; details: Lineweaver–Burk plot
T3 sequence (P21397 1-527): T2 sequence (P21397 1-527)
In short: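 hMAO-A activity measured by chemiluminescent MAO-Glo assay, with MAO substrate at three concentrations, with or without test compound. Lineweaver–Burk plots (with Dixon plots) gave Km, Vmax and inhibition mode. Ki, Kic and Kiu came from secondary plots.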

SMILES	insulin-stimulated glucose uptake ([1]; 10 μM, 2-NBDG)	expression of total IRS-1 and p-IRS-1 (Tyr 895) [2]	relative abundances of p-PI3K and p-Akt [2]	expressions of PEPCK and G6Pase [3]	cytotoxicity (cell viability) (HepG2 cells)	PTP1B inhibition type (PTP1B [4]; Lineweaver–Burk plot)	Ki (PTP1B [4]; PTP1B inhibition Ki value (Kic), binding constant of the inhibitor with the free enzyme)	Ki (PTP1B [4]; PTP1B inhibition Ki value (Kiu), binding constant of the inhibitor with the enzyme–substrate complex)	IC50 [5]	IC50 (PTP1B [6])	relative glucose uptake percentage ([1]; 12.5 μM)	relative glucose uptake percentage ([1]; 25 μM)	relative glucose uptake percentage ([1]; 50 μM)	PTP1B expression [7]	hMAO-A inhibition type (hMAO-A)
CN(CCOc1ccc(CC2SC(=O)NC2=O)cc1)c1ccccn1 (stereo not drawn) [Rosiglitazone, reference compound]	118.52%														
COc1cc(O)c2c(O)c3c(=O)cc(C)oc3cc2c1 [rubrofusarin]		dose-dependently increased the expression of total IRS-1 and p-IRS-1 (Tyr 895)	in a dose-dependent manner increased the relative abundances of p-PI3K and p-Akt	downregulate the expressions of PEPCK and G6Pase	showed toxicity at 100 μM; also recorded: nontoxic up to a 50 μM concentration	mixed-competitive	6.99 µM	18.3 µM	5.9 ± 0.99 µM	17 ± 0.49 µM	68.54%	81.27%	98.47%	inhibited PTP1B expression in a dose-dependent manner; also recorded: at 50 μM concentration significantly reduced the expression	mixed-competitive
